ChEMBL document CHEMBL1933059, “Imidazo [4,5f][1,10] phenanthroline derivatives as inhibitor of c-myc gene expression in A549 cells via NF-κB pathway” (Bioorg Med Chem Lett, 2012)

Key:
A549 [1] = experiment: Cytotoxicity against human A549 cells after 72 hrs by MTT assay; assay type: functional, cell-based; conditions: A549, 72 h
Procedure, shortened: (§1)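 MTT growth-inhibition assay; IC50 values given as mean ± SD of triplicates.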

Bel-7402 = experiment: Cytotoxicity against human Bel7402 cells after 72 hrs by MTT assay; assay type: functional, cell-based; conditions: Bel-7402, 72 h; procedure, shortened: as §1
HepG2 = experiment: Cytotoxicity against human HepG2 cells after 72 hrs by MTT assay; assay type: functional, cell-based; conditions: HepG2, 72 h; procedure, shortened: as §1
A549 [2] = experiment: Inhibition of NFkappa B in human A549 cells assessed as down regulation of NF-kappaB p65 protein expression after 24 hrs by Western blot analysis; assay type: cell-based
Procedure, shortened: (§2)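 A549 cells treated at 1, 2.5 and 5 μM. Timepoints: IκBα 24 h, p65 24 h, c-myc 24 and 48 h. Total cell lysates resolved on 10% polyacrylamide gels and immunoblotted with protein-specific antibodies. β-actin and GAPDH serve as internal controls. Mean ± SD of triplicates.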

A-375 = experiment: Cytotoxicity against human A375 cells after 72 hrs by MTT assay; assay type: functional, cell-based; conditions: A-375, 72 h; procedure, shortened: as §1
A549 [3] = experiment: Inhibition of NFkappa B in human A549 cells assessed as down regulation of NF-kappaB p65 protein expression at 1 to 5 uM by Western blot analysis; assay type: cell-based; conditions: TDE = time-dependent effect; procedure, shortened: as §2
A549 [4] = experiment: Inhibition of NFkappa B in human A549 cells assessed as decrease in c-myc protein expression at 1 to 5 uM by Western blot analysis; assay type: cell-based; conditions: TDE = time-dependent effect; procedure, shortened: as §2
A549 [5] = experiment: Inhibition of NFkappa B in human A549 cells assessed as decrease in c-myc protein expression after 24 to 48 hrs by Western blot analysis; assay type: cell-based; procedure, shortened: as §2
[6] = Cytotoxicity against human CNE1 cells after 72 hrs by MTT assay; assay type: functional, cell-based; conditions: CNE; procedure, shortened: as §1
A549 [7] = experiment: Induction of apoptosis in human A549 cells at 1 uM after 24 hrs by annexinV-propidium iodide staining-based flow cytometric analysis (reference value: 10.81%); assay type: functional
A549 [8] = experiment: Down regulation of c-myc gene expression in human A549 cells after 24 to 48 hrs by qRT-PCR analysis; assay type: functional, cell-based
[9] = Cytotoxicity against human HO8910 cells after 72 hrs by MTT assay; assay type: functional, cell-based; conditions: HO-8910, 72 h; procedure, shortened: as §1
A549 [10] = experiment: Induction of apoptosis in human A549 cells at 2.5 uM after 24 hrs by annexinV-propidium iodide staining-based flow cytometric analysis (reference value: 10.81%); assay type: functional
A549 [11] = experiment: Induction of IkappaBalpha protein expression in human A549 cells after 24 hrs by Western blot analysis; assay type: functional, cell-based; procedure, shortened: as §2
A549 [12] = experiment: Induction of apoptosis in human A549 cells at 5 uM after 24 hrs by annexinV-propidium iodide staining-based flow cytometric analysis (reference value: 10.81%); assay type: functional

Compound: Clc1ccc(-c2nc3c4cccnc4c4ncccc4c3[nH]2)cc1
- IC50 (A549 [1]): 1.06 µM

Compound: Brc1ccc(-c2nc3c4cccnc4c4ncccc4c3[nH]2)cc1
- IC50 (Bel-7402): 5.8 µM
- IC50 (HepG2): 4.3 µM
- inhibition (A549 [2]): Dose-dependent effect
- IC50 (A-375): 0.98 µM
- inhibition (A549 [3]): tde
- inhibition (A549 [4]): tde
- inhibition (A549 [5]): Dose-dependent effect
- IC50 [6]: 1.2 µM
- Activity (A549 [7]): 35.26%
- Activity (A549 [8]): Dose-dependent effect
- IC50 [9]: 1.56 µM
- Activity (A549 [10]): 43.26%
- Activity (A549 [11]): Dose-dependent effect
- Activity (A549 [12]): 50.94%
- IC50 (A549 [1]): 0.85 µM

Compound: CCCCOc1ccc(-c2nc3c4cccnc4c4ncccc4c3[nH]2)cc1
- IC50 (A549 [1]): 35.5 µM

Compound: CCCOc1ccc(-c2nc3c4cccnc4c4ncccc4c3[nH]2)cc1
- IC50 (A549 [1]): 18 µM

Compound: CC(C)Oc1ccc(-c2nc3c4cccnc4c4ncccc4c3[nH]2)cc1
- IC50 (A549 [1]): 31.9 µM

Compound: FC(F)(F)c1ccc(-c2nc3c4cccnc4c4ncccc4c3[nH]2)cc1
- IC50 (A549 [1]): 1.73 µM

Compound: CCOc1ccc(-c2nc3c4cccnc4c4ncccc4c3[nH]2)cc1
- IC50 (A549 [1]): 1.96 µM

Compound: Fc1ccc(-c2nc3c4cccnc4c4ncccc4c3[nH]2)cc1
- IC50 (A549 [1]): 1.09 µM

Compound: Cc1ccc(-c2nc3c4cccnc4c4ncccc4c3[nH]2)cc1
- IC50 (A549 [1]): 1.33 µM

Compound: COc1ccc(-c2nc3c4cccnc4c4ncccc4c3[nH]2)cc1
- IC50 (A549 [1]): 1.36 µM
